Consider 7 molecules from PMC8144669 (The Journal of Biological Chemistry, 2021).

One may read the Ki as the equilibrium dissociation constant of an inhibitor or competing ligand from its target. Low values mean a stronger hold on the target, high ones a looser hold on the target. A word on the Kd: it is a measure of binding affinity in units of concentration. A high value points to lower affinity. Broadly, the kcat is the maximal rate divided by the concentration of active sites. For orientation: Km means the concentration of substrate that gives half-maximal velocity.

Assay type in all cases: biochemical
Series [1] concerns the target T1, M4RA (MLL4SET-RBBP5AS-ABM-ASH2LSPRY) (Homo sapiens, UniProt O14686). The experiment in a line: Mass-spectrometry-based. Put shortly:
(§1)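 Enzyme (E. coli-expressed SET–RBBP5–ASH2L ternary complex) was preincubated 15 min with 0, 50 or 100 μM AdoHcy. […] Samples taken every 30 s were quenched with TFA (0.5% final) and chilled to 4 °C. Monomethylated peptide was measured by MALDI-TOF in a CHCA matrix. Data were analysed by Lineweaver–Burk plots and nonlinear fits to competitive, noncompetitive and uncompetitive models, choosing the best coefficient of determination and lowest error.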

Series [2] concerns the target T2, M3RA (MLL3SET-RBBP5AS-ABM-ASH2LSPRY) (Homo sapiens, UniProt Q8NEZ4). In words: Mass-spectrometry-based. In short, it runs like this:
as §1

The target in series [3] is T2, M3RA (MLL3SET-RBBP5AS-ABM-ASH2LSPRY). In words: Continuous enzyme-coupled methylation assay, M3RA.
For series [4], the target named is T1, M4RA (MLL4SET-RBBP5AS-ABM-ASH2LSPRY). In words: Continuous enzyme-coupled methylation assay, M4RA.
Substrate in series [5]: C[S+](CC[C@H](N)C(=O)[O-])C[C@H]1O[C@@H](n2cnc3c(N)ncnc32)[C@H](O)[C@@H]1O
In words: Continuous enzyme-coupled methylation assay, M3RA. The settings on record: other: H3P20 fixed at 1600 μM; pH 8.0; 30.0 °C.

Substrate in series [6]: C[S+](CC[C@H](N)C(=O)[O-])C[C@H]1O[C@@H](n2cnc3c(N)ncnc32)[C@H](O)[C@@H]1O
In words: Continuous enzyme-coupled methylation assay, M4RA. As to conditions: other: H3P20 fixed at 1600 μM; pH 8.0; 30.0 °C.

[7] abbreviates: Ki, varied AdoMet, global fit to Competitive model (Model Fit: Competitive).
Where [8] appears, read: varied substrate AdoMet, H3P20 constant 400 μM.
The mark [9] stands for this setting: varied substrate H3P20, AdoMet constant 200 μM.

T2 sequence (Q15291 330-360 partner limits assumed, one chain of several): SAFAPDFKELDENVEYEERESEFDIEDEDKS
T2 sequence (Q9UBL3 380-599 partner limits assumed, one chain of several): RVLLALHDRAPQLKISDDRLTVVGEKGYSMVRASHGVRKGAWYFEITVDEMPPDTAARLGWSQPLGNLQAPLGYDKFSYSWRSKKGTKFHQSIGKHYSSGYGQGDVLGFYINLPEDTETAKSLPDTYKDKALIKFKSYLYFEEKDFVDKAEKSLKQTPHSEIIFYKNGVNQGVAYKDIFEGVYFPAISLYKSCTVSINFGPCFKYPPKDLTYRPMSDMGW
T1 sequence (Q15291 330-360 partner limits assumed, one chain of several): as the sequence (Q15291 330-360 partner limits assumed, one chain of several) above
T1 sequence (Q9UBL3 380-599 partner limits assumed, one chain of several): as the sequence (Q9UBL3 380-599 partner limits assumed, one chain of several) above

As for `Nc1ncnc2c1ncn2[C@@H]1O[C@H](CSCC[C@H](N)C(=O)O)[C@@H](O)[C@H]1O` [AdoHcy, S-adenosylhomocysteine], the Ki was found to be 11.2 µM in series [1] (setting [7]) and 4.19 µM in series [2] (setting [7]). The Inhibition pattern result in series [1] (setting [8]) was “Competitive”; in series [1] (setting [9]), “Noncompetitive”; in series [2] (setting [8]), “Competitive”; in series [2] (setting [9]) it was “Noncompetitive”.

For the molecule `C[S+](CC[C@H](N)C(=O)[O-])C[C@H]1O[C@@H](n2cnc3c(N)ncnc32)[C@H](O)[C@@H]1O` (stereo partly shown) [AdoMet, S-adenosylmethionine], the values for the Kd in series [3] and in series [4] were 4.29 ± 0.44 µM and 10.3 ± 0.46 µM, respectively. Also, in series [3] (from secondary plots, Michaelis constant for formation of EAB from A to EB), the KBA was determined as 27.23 ± 3.05 µM.

For `Nc1ncnc2c1ncn2[C@@H]1O[C@H](C[C@@H](N)CC[C@H](N)C(=O)O)[C@@H](O)[C@H]1O` [Sinefungin], the Inhibition pattern entry in series [3] (setting [8]) is recorded as “Competitive”; in series [3] (setting [9]) it was “Noncompetitive”; in series [4] (setting [8]), “Competitive”; in series [4] (setting [9]), “Noncompetitive”.

On to “M3RA: ternary complex of MLL3 SET domain, RBBP5AS-ABM and ASH2LSPRY”, for which the kcat in series [3] (from secondary plots) was 0.108 ± 0.00783 s⁻¹.

As for “M4RA: ternary complex of MLL4 SET domain, RBBP5AS-ABM and ASH2LSPRY”, in series [4] (from secondary plots), the catalytic constant (kcat) turned out to be 0.108 ± 0.00533 s⁻¹.

B1: M3RA (MLL3SET-RBBP5AS-ABM-ASH2LSPRY) (Homo sapiens) (protein)
chain: SNVYLARSRIQGLGLYAARDIEKHTMVIEYIGTIIRNEVANRKEKLYESQNRGVYMFRMDNDHVIDATLTGGPARYINHSCAPNCVAEVVTFERGHKIIISSSRRIQKGEELCYDYK
In the case of B1, in series [5], the Km came out at 20.0 ± 1.5 µM and the turnover number (kcat) was determined as 0.0833 ± 0.0017 s⁻¹.

B2: M4RA (MLL4SET-RBBP5AS-ABM-ASH2LSPRY) (Homo sapiens) (protein)
chain: NNVYLARSRIQGLGLYAAKDLEKHTMVIEYIGTIIRNEVANRREKIYEEQNRGIYMFRINNEHVIDATLTGGPARYINHSCAPNCVAEVVTFDKEDKIIIISSRRIPKGEELTYDYQ
For the molecule B2, in series [6], the Km came out at 6.9 ± 0.4 µM and the kcat was 0.08 ± 0.0017 s⁻¹.
